The values below come from ChEMBL document CHEMBL1131183, “New 1alpha,25-dihydroxy-19-norvitamin D3 compounds of high biological activity: synthesis and biological evaluation of 2-hydroxymethyl, 2-methyl, and 2-methylene analogues” (1998).

Molecules are shown by their SMILES. “And” between values parts separate entries of the source, which are not always exact repeats. Equal values may be shown once.

The species entered for experiment [1] is Rattus norvegicus. Briefly: Bone calcium mobilization measured in vitamin D-deficient rats on a low-calcium diet(130). The experiment is classed as functional, organism-based. In a few lines:
(§1)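 Weanling male rats kept on 0.47% Ca diet 1 week, then 0.02% Ca diet 3 weeks; dosed ip daily for 7 days (130 or 260 pmol) in 0.1 mL propylene glycol/ethanol 95:5 during last week; vehicle controls. Serum Ca measured 24 h after last dose by atomic absorption with 0.1% LaCl3; rise in serum Ca taken as bone mobilization. ≥6 rats/group, mean ± SEM, Student's t-test.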

Experiment [2] deals with T1, Vitamin D3 receptor (Sus scrofa) (UniProt A3RGC1).
T1 sequence (whole entry): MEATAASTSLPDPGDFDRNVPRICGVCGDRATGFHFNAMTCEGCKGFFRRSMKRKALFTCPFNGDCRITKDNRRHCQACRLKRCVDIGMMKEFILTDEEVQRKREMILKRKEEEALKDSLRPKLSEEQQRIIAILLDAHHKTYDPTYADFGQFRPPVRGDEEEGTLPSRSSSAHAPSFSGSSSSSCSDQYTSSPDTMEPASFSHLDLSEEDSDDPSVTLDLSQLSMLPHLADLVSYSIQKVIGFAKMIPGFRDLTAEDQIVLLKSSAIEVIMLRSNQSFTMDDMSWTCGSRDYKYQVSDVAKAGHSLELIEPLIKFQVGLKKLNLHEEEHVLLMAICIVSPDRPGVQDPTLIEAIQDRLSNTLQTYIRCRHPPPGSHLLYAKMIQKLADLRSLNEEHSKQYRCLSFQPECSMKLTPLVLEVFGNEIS

The species named for experiment [3] is Rattus norvegicus. Briefly: Bone calcium mobilization measured in vitamin D-deficient rats on a low-calcium diet(260). The experiment is classed as functional, organism-based. In a few lines:
as §1

Experiment [4] is filed under the species Rattus norvegicus. Put plainly: Support of intestinal calcium transport measured in vitamin D-deficient rats on a low-calcium diet(130). Format: functional. In a few lines:
(§2)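 Vitamin D-deficient weanling male rats, 0.47% Ca diet 1 week then 0.02% Ca diet 3 weeks, given 130 or 260 pmol ip daily for 7 days in 0.1 mL propylene glycol/ethanol 95:5; vehicle controls. Killed 24 h after last dose; everted sac of proximal 10 cm intestine, Ca by atomic absorption, expressed as serosal/mucosal ratio. ≥6 rats/group, mean ± SEM, t-test.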

Experiment [5] is filed under the species Rattus norvegicus. Put plainly: Support of intestinal calcium transport measured in vitamin D-deficient rats on a low-calcium diet(260). The experiment is classed as functional. In a few lines: as §2
A further experiment has as its system HL-60. Put plainly: Induced differentiation of human promyelocyte HL-60 cells into monocytes. Format: functional. Conditions: read-out: ED50 (the source's name).
In experiment [6] the target is T1, Vitamin D3 receptor (Sus scrofa). Put plainly: Inhibition of 1-alpha,25-(OH)2D3 binding to porcine intestinal vitamin D receptor. In a few lines: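 Porcine intestinal nuclear extract, 0.1 mg protein (200 fmol binding activity) per tube, incubated with 10 000 cpm 1α,25-(OH)2[26,27-3H]D3 plus graded unlabelled standard or analogue in ethanol, 4 h room temperature with shaking. Bound label captured on hydroxyapatite, washed with TE/5% Triton, counted by scintillation. ED50 = concentration displacing 50% of label, from dose-response curves; triplicate on two occasions.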

With `C=C1[C@H](O)CC(=C/C=C2\CCC[C@]3(C)[C@@H]([C@H](C)CCCC(C)(C)O)CC[C@@H]23)C[C@H]1O`, the Serum Ca2+ turned out to be 9.9 in the experiment listed under Rattus norvegicus [1] and 9.6 in the experiment listed under Rattus norvegicus [3]. For the same compound, the ED50 in experiment [2] is 0.12 nM. Also, the “Ca2+ transport S/M” value is 5.3 in the experiment listed under Rattus norvegicus [4] and 4.9 in the experiment filed under Rattus norvegicus [5]. In the experiment with HL-60 (Homo sapiens, HL-60), the EC50 was determined as 4.2 nM.

With `C=C1[C@H](O)CC(=C/C=C2\CCC[C@]3(C)[C@@H]([C@@H](C)CCCC(C)(C)O)CC[C@@H]23)C[C@H]1O` [DP001], the values for the Serum Ca2+ in the experiment listed under Rattus norvegicus [1] and in the experiment filed under Rattus norvegicus [3] were 13.8 and 14.4, respectively. This compound yielded an ED50 in experiment [2] of 0.1 nM. Moreover, the “Ca2+ transport S/M” value is reported as 5.8 in the experiment filed under Rattus norvegicus [4] and 4.6 in the experiment filed under Rattus norvegicus [5]. Moreover, the EC50 with HL-60 (Homo sapiens, HL-60) is 0.15 nM.

Regarding `C[C@H](CCCC(C)(C)O)[C@H]1CC[C@H]2/C(=C/C=C3C[C@@H](O)C(CO)[C@H](O)C3)CCC[C@]12C` (stereo partly specified), the EC50 with HL-60 (Homo sapiens, HL-60) is 20 nM.

`C[C@@H](CCCC(C)(C)O)[C@H]1CC[C@H]2/C(=C/C=C3C[C@@H](O)C(CO)[C@H](O)C3)CCC[C@]12C` (stereo partly specified) [listing 1 of 3 here]: the “Ca2+ transport S/M” value in the experiment filed under Rattus norvegicus [4] and in the experiment filed under Rattus norvegicus [5] was 3.5 in each case. In addition, in the experiment with HL-60, the EC50 was 4.5 nM.

`CC1[C@H](O)CC(=C/C=C2\CCC[C@]3(C)[C@@H]([C@@H](C)CCCC(C)(C)O)CC[C@@H]23)C[C@H]1O` (stereo partly specified) [listing 1 of 3 here]: the “Ca2+ transport S/M” value in the experiment filed under Rattus norvegicus [4] turned out to be 12.9; in the experiment listed under Rattus norvegicus [5] it was 8.4. Further, the EC50 in the experiment on HL-60 is 0.07 nM.

As for `CC1[C@H](O)CC(=C/C=C2\CCC[C@]3(C)[C@@H]([C@@H](C)CCCC(C)(C)O)CC[C@@H]23)C[C@H]1O` (stereo partly specified) [listing 2 of 3 here], the Serum Ca2+ in the experiment filed under Rattus norvegicus [1] was 8.3 and 4.4; in the experiment filed under Rattus norvegicus [3], 10.3 and 4.4. Also, the ED50 in experiment [2] is 0.4 nM and 0.5 nM.

For the compound `CC1[C@H](O)CC(=C/C=C2\CCC[C@]3(C)[C@@H]([C@H](C)CCCC(C)(C)O)CC[C@@H]23)C[C@H]1O` (stereo partly specified) [listing 1 of 3 here], the “Ca2+ transport S/M” value in the experiment filed under Rattus norvegicus [4] is on record as 4.4; in the experiment listed under Rattus norvegicus [5] it was 3. In addition, in the experiment on HL-60, the EC50 came out at 8 nM.

`CC1[C@H](O)CC(=C/C=C2\CCC[C@]3(C)[C@@H]([C@H](C)CCCC(C)(C)O)CC[C@@H]23)C[C@H]1O` (stereo partly specified) [listing 2 of 3 here]: the Serum Ca2+ in the experiment listed under Rattus norvegicus [1] is 4.1 and 4.8; in the experiment filed under Rattus norvegicus [3] it was 3.8 and 5.8.

Turning to `CC1[C@H](O)CC(=C/C=C2\CCC[C@]3(C)[C@@H]([C@@H](C)CCCC(C)(C)O)CC[C@@H]23)C[C@H]1O` (stereo partly specified) [listing 3 of 3 here], the “Ca2+ transport S/M” value in the experiment filed under Rattus norvegicus [4] is 2.9; in the experiment filed under Rattus norvegicus [5] it was 3.8. Moreover, the EC50 in the experiment on HL-60 came to 0.7 nM.

On to `C[C@@H](CCCC(C)(C)O)[C@H]1CC[C@H]2/C(=C/C=C3C[C@@H](O)C(CO)[C@H](O)C3)CCC[C@]12C` (stereo partly specified) [listing 2 of 3 here], for which the “Ca2+ transport S/M” value amounted to 5 in the experiment filed under Rattus norvegicus [4] and 5.8 in the experiment filed under Rattus norvegicus [5]. Moreover, in the experiment on HL-60, the EC50 came out at 2 nM.

Take `CC1[C@H](O)CC(=C/C=C2\CCC[C@]3(C)[C@@H]([C@H](C)CCCC(C)(C)O)CC[C@@H]23)C[C@H]1O` (stereo partly specified) [listing 3 of 3 here]: the figures for the “Ca2+ transport S/M” value in the experiment filed under Rattus norvegicus [4] and in the experiment listed under Rattus norvegicus [5] were 4.3 and 5.3, respectively. In the experiment with HL-60, the EC50 amounted to 0.08 nM.

As for `C=C1/C(=C\C=C2/CCC[C@]3(C)[C@@H]([C@H](C)CCCC(C)(C)O)CC[C@@H]23)C[C@@H](O)C[C@@H]1O` [CALCITRIOL], the Serum Ca2+ in the experiment filed under Rattus norvegicus [3] is 6.6 [middle of 4 runs]. Moreover, in the experiment listed under Rattus norvegicus [5], the “Ca2+ transport S/M” value is 6.2 and 5.6 and 4.6 and 6.6. In addition, in experiment [6], the ED50 amounted to 0.09 nM.

Regarding `C[C@@H](CCCC(C)(C)O)[C@H]1CC[C@H]2/C(=C/C=C3C[C@@H](O)C(CO)[C@H](O)C3)CCC[C@]12C` (stereo partly specified) [listing 3 of 3 here], the Serum Ca2+ in the experiment listed under Rattus norvegicus [1] is 3.6 and 4; in the experiment filed under Rattus norvegicus [3] it was 3.5 and 3.9.
